According to publication PMC2190483 (The Journal of Experimental Medicine, 1976):

Columns and labels:
neutrophils = experiment: Neutrophil chemotaxis to valyl-tetrapeptide and its inhibition by tripeptides; format: cell-based, human; conditions: for irreversible inhibition of the neutrophil response: response to 10^-7 M valyl-tetrapeptide; for inhibition of the response of neutrophils: tripeptide added to the stimulus, equimolar to valyl-tetrapeptide; for chemotactic response of neutrophils: valyl-tetrapeptide stimulus, neutrophils purified to 98%
Outline: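 Neutrophils from normal donors were isolated on Ficoll-Hypaque to 98% purity, washed and resuspended in HBSS-ovalbumin. They were tested in modified Boyden chambers with a 3-µm filter against 10^-7 M valyl-tetrapeptide, with or without NH2- or COOH-terminal tripeptide, for 2½–3 h at 37°C. Migrated cells were counted blind in 10 hpf from duplicate chambers as net neutrophils/hpf.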

human eosinophils [1] = experiment: Modulation; format: cell-based; conditions: for irreversible inhibition of the eosinophil response to 10-7 M valyl-tetrapeptide: neutrophil comparison; for inhibition of response to 10-7 M valyl-tetrapeptide: pretreatment with 10^-7 M tripeptide followed by washing; for inhibition of the valyl-tetrapeptide effect: 10^-7 M tripeptide added with the stimulus
Outline: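 Tripeptides or amides were added to the stimulus compartment with 10^-7 M valyl-tetrapeptide or to the cell compartment. Alternatively, eosinophils were preincubated with them 20 min at 37°C and washed three times. Migration in a modified Boyden chamber (3-µm filter, 2½–3 h, 37°C) was counted as net eosinophils/hpf. It is expressed as % of the response of buffer-treated cells.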

human eosinophils [2] = experiment: Eosinophil chemotaxis in modified Boyden chambers; format: cell-based; conditions: for chemotactic activity (qualitative): eosinophils; for magnitude of the maximum eosinophil response (rank among tetrapeptides): Discussion, Fig. 1
Outline: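 Blood from donors with 26–89% eosinophilia was citrate/dextran-sedimented 30 min at 37°C and centrifuged 100 g for 10 min. Leukocytes were washed three times into HBSS-0.4% ovalbumin-Tris pH 7.4. Stimuli in the lower compartment were separated from cells by a 3-µm filter, incubated 2½–3 h at 37°C. Fixed, stained filters were read blind at background depth (2–8 cells/hpf), 10 hpf from duplicate chambers, as net cells/hpf.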

human eosinophils [3] = experiment: Suppression of the eosinophil chemotactic response to C5a by tripeptides; format: cell-based; conditions: for inhibition of response to C5a: pretreatment with 10^-7 M tripeptide followed by washing; for inhibition of the C5a-stimulated response: 10^-7 M tripeptide added with the stimulus
Outline: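 NH2-terminal tripeptide was added to the stimulus compartment with C5a in two experiments. In three experiments, eosinophils were pretreated with COOH-terminal tripeptide and washed. The C5a stimulus was a tryptic digest of purified human plasma C5, heat-treated 20 min at 61°C.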

human eosinophils [4] = experiment: Chemotactic deactivation of eosinophils, assessed by response to Val-Gly-Ser-Glu; format: cell-based; conditions: for deactivation (qualitative): 10-r' M tetrapeptide, response to valyl-tetrapeptide, Fig. 3
Outline: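 Leukocytes from hypereosinophilic donors were dextran-sedimented, washed and resuspended in HBSS with 0.4% ovalbumin and Tris-HCl pH 7.4. Eosinophils were preincubated 2–40 min at 37°C with graded valyl- or alanyl-tetrapeptide, then washed three times. They were then challenged in a Boyden chamber (3-µm filter) with 10^-7 M valyl-tetrapeptide. Residual response is given as % of buffer-treated cells, mean ±1 SD of three experiments.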

human eosinophils [5] = experiment: Cross-deactivation of eosinophils, assessed by response to C5a; format: cell-based; conditions: 10-12 M tetrapeptide pretreatment; Fig. 4
Outline: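 Eosinophils in HBSS-ovalbumin were pretreated 2–40 min at 37°C with graded valyl- or alanyl-tetrapeptide and washed three times. They were then challenged in a Boyden chamber with C5a at the level derived from 2.5 µg equivalent of C5/ml. C5a came from tryptic digestion of human plasma C5, heated 20 min at 61°C and centrifuged. Results are % of buffer-treated control, mean ±1 SD, three experiments.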

human eosinophils [6] = format: cell-based
Outline: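 Eosinophils were pretreated 20 min at 37°C with deactivating valyl-tetrapeptide or COOH-terminal tripeptide, with Val-Gly-Ser present at graded concentrations. They were then washed three times. Residual chemotactic response to 10^-7 M valyl-tetrapeptide was measured in Boyden chambers. It is expressed as mean % of buffer-exposed control response, from two experiments with different donors.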

## Gly-Ser-Glu
neutrophils; experiment 1
  irreversible inhibition of the neutrophil response: 33%
neutrophils; experiment 2
  irreversible inhibition of the neutrophil response: 28%
Human eosinophils [1]; 10^-7 M mixed with an equimolar quantity of valyl-tetrapeptide stimulus
  effect when mixed with stimulus: ineffective
Human eosinophils [1]; experiment 1
  irreversible inhibition of the eosinophil response to 10-7 M valyl-tetrapeptide: 61%
Human eosinophils [1]; experiment 2
  irreversible inhibition of the eosinophil response to 10-7 M valyl-tetrapeptide: 74%
Human eosinophils [1]; experiment 2 of three
  inhibition of response to 10-7 M valyl-tetrapeptide: 62%
Human eosinophils [1]; experiment 3 of three
  inhibition of response to 10-7 M valyl-tetrapeptide: 48%
Human eosinophils [2]
  chemotactic activity (qualitative): only marginally chemotactic
Human eosinophils [3]; experiment 1 of three
  inhibition of response to C5a: 71%
Human eosinophils [3]; experiment 2 of three
  inhibition of response to C5a: 53%
Human eosinophils [3]; experiment 3 of three
  inhibition of response to C5a: 37%

## Phe-Gly-Ser-Glu
Human eosinophils [2]
  magnitude of the maximum eosinophil response (rank among tetrapeptides): greatest maximum response
Human eosinophils [4]; at 10^-6 M
  deactivating activity (qualitative): comparable to 10-~ M alanyl-tetrapeptide
Human eosinophils [4]; at 10^-7 M
  deactivating activity (qualitative): minimally evident

## Ala-Gly-Ser-Glu
Human eosinophils [4]
  deactivation (qualitative): substantial deactivation
Human eosinophils [5]
  effect on eosinophil responsiveness to C5a: did not decrease

## Leu- Ser-Glu [Leu-Ser-Glu]
Human eosinophils [2]; versus maximum obtained with 10^-7 M tetrapeptides, Fig. 2
  maximum activity as fraction of maximum chemotactic activity of tetrapeptides: approximately two-thirds

## Val-Gly-Ser
neutrophils; equimolar concentrations, Discussion
  reduction of the neutrophil response to 10-7 M valyl-tetrapeptide: Approximately 50%
neutrophils; experiment 1
  inhibition of the response of neutrophils: 49%
neutrophils; experiment 2
  inhibition of the response of neutrophils: 54%
Human eosinophils [1]; experiment 1 of two
  inhibition of the valyl-tetrapeptide effect: 47%
Human eosinophils [1]; experiment 2 of two
  inhibition of the valyl-tetrapeptide effect: 61%
Human eosinophils [1]; on the stimulus side with 10^-7 M valyl-tetrapeptide, equimolar concentrations, Discussion, Fig. 5
  inhibition of the eosinophil response: 50-60%
Human eosinophils [1]; tripeptide added to the 10^-7 M tetrapeptide stimulus at approximately an equimolar concentration, Fig. 5, Results
  inhibition of the eosinophil response: 50%
Human eosinophils [2]
  chemotactic activity (qualitative): only marginally chemotactic
Human eosinophils [6]; at an equimolar concentration or at a 10-fold excess
  protection against the COOH-terminal tripeptide: no protection
Human eosinophils [6]; equimolar concentration of tripeptide and deactivating valyl-tetrapeptide
  protection from deactivation by valyl-tetrapeptide: 40-50%
Human eosinophils [6]; tripeptide at 10^-7 M with 10^-8 M valyl-tetrapeptide
  protection from deactivation by valyl-tetrapeptide (qualitative): completely protective
Human eosinophils [3]; experiment 1 of two
  inhibition of the C5a-stimulated response: 18%
Human eosinophils [3]; experiment 2 of two
  inhibition of the C5a-stimulated response: 29%

## Leu-Gly-Ser-Glu
Human eosinophils [2]
  magnitude of the maximum eosinophil response (rank among tetrapeptides): the least

## Val-Gly-Ser-Glu
neutrophils; experiment 1
  chemotactic response of neutrophils: 16.9 neutrophils/hpf
neutrophils; experiment 2
  chemotactic response of neutrophils: 21.4 neutrophils/hpf
Human eosinophils [2]; 10^-7 M stimulus, Table I, donor 2 (37% eosinophilia)
  control chemotactic response: 12.3 net eosinophils per hpf
Human eosinophils [2]; 10^-7 M stimulus, Table II, experiment 2, buffer-exposed cells
  control chemotactic response: 11.7 net eos/hpf
Human eosinophils [2]; valyl-tetrapeptide stimulus, neutrophil comparison, experiment 2
  chemotactic response of eosinophils: 15.3 eosinophils (eos)/hpf
Human eosinophils [4]
  deactivation (qualitative): substantial deactivation
Human eosinophils [5]
  effect on eosinophil responsiveness to C5a: did not decrease

B1: C5a: prepared by tryptic digestion of purified C5 prepared from human plasma (protein, UniProt P01031 678-751, looked up)
C5a anaphylatoxin: TLQKKIEEIAAKYKHSVVKKCCYDGACVNNDETCEQRAARISLGPRCIKAFTECCVVASQLRANISHKDMQLGR
modifications: C5a anaphylatoxin
Human eosinophils [2]; C5a derived from 2.5 µg equivalent of C5/ml, Fig. 4, donor 2 (43% eosinophilia)
  control chemotactic response: 16.5 net eos/hpf
Human eosinophils [2]; C5a derived from 2.5 µg equivalent of C5/ml, Fig. 4, donor 3 (59% eosinophilia)
  control chemotactic response: 18.8 net eos/hpf
